Assay results reported in publication PMC2765529 (Journal of medicinal chemistry, 2009).
Values joined by “and” are separate entries in the source; they are usually repeats but may differ in a detail not shown here. Equal values may be shown once. Where a name gives a salt, the structure may show the parent alone. Blank lines part the entries; values can stand above or below the molecule they belong to.

Key:
[1] = target: T1, human VAChT (Homo sapiens, UniProt Q16572); test: VAChT binding, competition against [^3H]vesamicol
T1 sequence (Q16572 1-532): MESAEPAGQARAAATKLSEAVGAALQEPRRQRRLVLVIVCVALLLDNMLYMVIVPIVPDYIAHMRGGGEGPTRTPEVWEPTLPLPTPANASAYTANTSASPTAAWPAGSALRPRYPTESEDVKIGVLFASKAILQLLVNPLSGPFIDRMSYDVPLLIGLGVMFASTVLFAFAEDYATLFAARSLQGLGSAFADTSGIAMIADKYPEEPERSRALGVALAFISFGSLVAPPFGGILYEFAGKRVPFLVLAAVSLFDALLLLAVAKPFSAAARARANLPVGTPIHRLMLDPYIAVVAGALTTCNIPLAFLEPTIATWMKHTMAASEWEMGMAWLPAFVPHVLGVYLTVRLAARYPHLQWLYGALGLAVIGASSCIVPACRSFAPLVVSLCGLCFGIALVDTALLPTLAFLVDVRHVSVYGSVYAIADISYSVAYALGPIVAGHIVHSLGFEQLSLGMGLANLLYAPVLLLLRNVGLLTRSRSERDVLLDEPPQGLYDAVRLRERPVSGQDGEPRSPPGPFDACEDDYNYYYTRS

[2] = Tissue biodistribution and regional brain uptake in rats; type: in vivo, male Sprague-Dawley rats; conditions: for Blood uptake: i.v., mean ± SD, n=4 rats
[3] = Ex vivo autoradiography of rat brain; type: in vivo, male Sprague-Dawley rat; conditions: rat sacrificed 1 h p.i., 1 mm coronal sections
In short: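 A single mature male Sprague-Dawley rat received ∼500 μCi of the 18F-labelled test compound by tail-vein injection under isoflurane/oxygen anaesthesia. The rat recovered and was euthanised 1 h later. The brain was taken out quickly and set in a metal brain matrix with 1 mm slots. A 1.0 mm slice through the striatum was imaged by flatbed scanner and by electronic autoradiography.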

[4] = 5 min p.i., rat brain dissection

IC50 [1]: 0.25 ± 0.02 nM
Molecule: O=C(c1ccc(Br)cc1)C1CCN([C@@H]2Cc3ccccc3C[C@H]2O)CC1 (racemic) [Compound 9b, (±)-trans-2-Hydroxy-3-(4-(4-bromobenzoyl)piperidino)tetralin hydrochloride]

IC50 [1]: 1.68 ± 0.04 nM
Molecule: Nc1ccc(C(=O)C2CCN([C@@H]3Cc4ccccc4C[C@H]3O)CC2)cc1 (racemic) [Compound 9c, (±)-trans-2-Hydroxy-3-(4-(4-aminobenzoyl)piperidino)tetralin]

IC50 [1]: 4.3 ± 1 nM
Molecule: O=C(c1ccccc1)C1CCN([C@@H]2Cc3ccccc3C[C@H]2O)CC1 (racemic) [Compound 9a, (±)-trans-2-Hydroxy-3-(4-benzoylpiperidino)tetralin hydrochloride]

IC50 [1]: 2.7 ± 0.4 nM
Ki ([1]; VAChT (Ki [nM]), [^3H]vesamicol competition, mean ± SEM): 2.7 ± 0.4 nM
Molecule: O=C(c1ccc(F)cc1)C1CCN([C@@H]2Cc3ccccc3C[C@H]2O)CC1 (relative stereo) [(±)9e, (±)-trans-2-Hydroxy-3-(4-(4-fluorobenzoyl)piperidino)tetralin]

Molecule: (-)-trans-2-Hydroxy-3-(4-(4-[^18F]fluorobenzoyl)piperidino)tetralin [(-)-[^18F]9e]
Bone uptake ([2]; 5 min p.i.): 0.334 ± 0.047 %ID/g
Brain uptake ([2]; 5 min p.i.): 0.823 ± 0.091 %ID/g
Fat uptake ([2]; 5 min p.i.): 0.132 ± 0.095 %ID/g
Heart uptake ([2]; 5 min p.i.): 0.321 ± 0.027 %ID/g
Kidney uptake ([2]; 5 min p.i.): 2.02 %ID/g and 2.018 ± 0.448 %ID/g
Muscle uptake ([2]; 5 min p.i.): 0.091 ± 0.018 %ID/g
Blood uptake ([2]; 5 min p.i.): 0.073 ± 0.010 %ID/g
Initial uptake in cerebellum [2, 4]: 0.743 %ID/g
Initial uptake in cortex [2, 4]: 0.911 %ID/g
Initial uptake in hippocampus [2, 4]: 0.837 %ID/g
Initial uptake in striatum [2, 4]: 0.911 %ID/g
Bone uptake ([2]; 30 min p.i.): 0.157 ± 0.004 %ID/g
Brain uptake ([2]; 30 min p.i.): 0.226 ± 0.014 %ID/g
Fat uptake ([2]; 30 min p.i.): 0.207 ± 0.018 %ID/g
Heart uptake ([2]; 30 min p.i.): 0.109 ± 0.014 %ID/g
Kidney uptake ([2]; 30 min p.i.): 1.896 ± 0.333 %ID/g
Lung uptake ([2]; 30 min p.i.): 0.481 ± 0.088 %ID/g
Muscle uptake ([2]; 30 min p.i.): 0.080 ± 0.008 %ID/g
Blood uptake ([2]; 30 min p.i.): 0.037 ± 0.002 %ID/g
Bone uptake ([2]; 1 h p.i.): 0.148 ± 0.015 %ID/g
Brain uptake ([2]; 1 h p.i.): 0.124 ± 0.013 %ID/g
Fat uptake ([2]; 1 h p.i.): 0.241 ± 0.021 %ID/g
Heart uptake ([2]; 1 h p.i.): 0.066 ± 0.008 %ID/g
Kidney uptake ([2]; 1 h p.i.): 1.298 ± 0.372 %ID/g
Lung uptake ([2]; 1 h p.i.): 0.327 ± 0.022 %ID/g
Muscle uptake ([2]; 1 h p.i.): 0.056 ± 0.010 %ID/g
Blood uptake ([2]; 1 h p.i.): 0.029 ± 0.005 %ID/g
Bone uptake ([2]; 2 h p.i.): 0.138 ± 0.006 %ID/g
Brain uptake ([2]; 2 h p.i.): 0.095 ± 0.016 %ID/g
Fat uptake ([2]; 2 h p.i.): 0.249 ± 0.036 %ID/g
Heart uptake ([2]; 2 h p.i.): 0.047 ± 0.009 %ID/g
Kidney uptake ([2]; 2 h p.i.): 1.339 ± 0.160 %ID/g
Lung uptake ([2]; 2 h p.i.): 0.199 ± 0.032 %ID/g
Muscle uptake ([2]; 2 h p.i.): 0.035 ± 0.007 %ID/g
Blood uptake ([2]; 2 h p.i.): 0.020 ± 0.002 %ID/g
accumulation in the cortex (autoradiogram) [3]: moderate accumulation
accumulation in the striatum (autoradiogram) [3]: high accumulation
